Compound activity: PubChem BioAssay, several laboratories
Tb hexokinase: Trypanosoma brucei hexokinase 1 inhibitors, primary screen, biochemical, G6PDH-coupled NADH absorbance, MLSCN library; hexokinase 1 [Trypanosoma brucei]; recombinant TbHK1, G6PDH-coupled NADH A340; inhibition, % at 10 µM; 220,000 tested, 0.11% active; AID 1430, 2008;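 active means inhibition of 50% or more in the single-dose primary screen; inactive means inhibition below 50%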
RanGTP-Impb inh: inhibitors of RanGTP-importin-beta interaction, primary screen, biochemical, FRET, CFP-Ran, YFP-importin-beta, homogeneous | Ran GTPase (GTP-bound) - importin-beta complex | cell-free CFP-Ran/YFP-importin-beta FRET ratio | inhibition, % (concentration not given with the values) | 300,000 tested, 1.1% active | AID 2216, 2009;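 active means more than half of the replicate wells show a fall in the fluorescence ratio signal beyond about 16%, limit read from the data, passing the limit was not always enough; inconclusive means exactly half of the replicate wells pass the set limit; inactive means fewer than half of replicates pass the limit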;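 further: 0% = DMSO wells and 100% = Ran loaded with GDP instead of GTP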
Hck-Nef inh: inhibitors of Nef-activated human Hck kinase, primary screen, biochemical, Z-Lyte FRET, 384-well, Hck-YEEI; Recombinant Hck-YEEI plus Nef, Z-Lyte FRET kinase assay; 220,000 tested, 0.68% active; AID 463187, 2010; Tyrosine-protein kinase HCK (Homo sapiens), P08631; inhibition, % at 20 µM;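 active means Hck-Nef kinase inhibition above about 50%, limit read from the data; inactive means inhibition below that limit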;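 further: 0% = DMSO with Hck plus Nef and 100% = Hck alone without Nef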
Runt-CBFb FRET: inhibitors of RUNX1 Runt–CBFb binding, primary screen, biochemical, FRET, Cerulean-Runt, Venus-CBFb, uHTS; 220,000 tested, 0.46% active; Cerulean-Runt/Venus-CBFb FRET ratio 530/480, 1 h; AID 1496, 2009; inhibition, % at 20 µM; Runt-related transcription factor 1 (Homo sapiens) + Core-binding factor subunit beta …;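 active means inhibition over about 50% at 20 µM in the single-dose screen, limit read from the data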;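 further: 0% = DMSO wells and 100% = excess unlabeled CBFb competitor control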
Target sequence (Q01196 whole entry, looked up): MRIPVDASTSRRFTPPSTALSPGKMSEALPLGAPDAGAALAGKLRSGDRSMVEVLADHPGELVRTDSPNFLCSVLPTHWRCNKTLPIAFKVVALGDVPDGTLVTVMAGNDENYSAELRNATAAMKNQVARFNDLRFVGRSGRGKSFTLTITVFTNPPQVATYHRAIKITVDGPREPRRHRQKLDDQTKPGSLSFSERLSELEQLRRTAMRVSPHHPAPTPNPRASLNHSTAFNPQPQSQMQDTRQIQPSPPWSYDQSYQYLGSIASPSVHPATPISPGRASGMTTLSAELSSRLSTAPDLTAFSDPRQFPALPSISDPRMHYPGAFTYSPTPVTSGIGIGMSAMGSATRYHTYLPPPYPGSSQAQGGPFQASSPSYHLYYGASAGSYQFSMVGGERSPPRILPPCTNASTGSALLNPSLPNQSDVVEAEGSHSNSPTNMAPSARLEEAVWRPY
Target sequence (Q13951 whole entry, looked up): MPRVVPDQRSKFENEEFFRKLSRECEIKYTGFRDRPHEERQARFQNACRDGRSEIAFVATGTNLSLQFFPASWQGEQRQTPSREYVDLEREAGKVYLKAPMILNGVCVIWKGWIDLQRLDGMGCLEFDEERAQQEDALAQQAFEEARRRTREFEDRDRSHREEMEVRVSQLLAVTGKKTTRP
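test system = Cerulean-Runt domain fusion protein, energy donor | probe or stimulus = Venus-CBFb binding partner, 100 nM | incubation = two 1 h room-temperature incubations shielded from light | detection = fluorescence energy transfer, 422 nm excitation, 530/480 nm emission | measure = loss of energy transfer signal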
Runt-SMMHC FRET: inhibitors of RUNX1 Runt–CBFb-SMMHC binding, primary screen, biochemical, FRET, Cerulean-Runt, Venus-CBFb-SMMHC, uHTS. AID 1434, 2008. 220,000 tested, 0.74% active. inhibition, % at 20 µM. Cerulean-Runt/Venus-CBFb-SMMHC FRET ratio 530/480, 1 h;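 active means mean inhibition across duplicate retests at 20 µM reaching about 50%, limit read from the data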;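 further: 0% = DMSO wells and 100% = wells with excess untagged CBFb-SMMHC; inhibitors lower the FRET ratio by blocking Runt binding to CBFb-SMMHC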
YIC FRET counter: YIC intramolecular FRET probe signal interference, dose response, counter-screen for RanGTP-importin-beta inhibitor project, biochemical, fluorescence FRET; shares compounds with RanGTP-Impb inh; Purified YIC probe, intramolecular FRET ratio YFP/CFP; IC50, µM; 1,000 tested, 40% active; AID 435026, 2010;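 active means fitted half-maximal inhibitory concentration no more than tenfold above the top dose tested; inconclusive means flat fit with 30 to 70% activity, or poor fit; inactive means half-maximal concentration beyond tenfold above the top dose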
* = called active by the depositor. In the library only some 1.9% were active in any assay of this set; here they are far more common.

NC(=S)Cc1nc(-c2ccc(Cl)cc2)cs1 was read as Tb hexokinase 3, RanGTP-Impb inh 18*, Hck-Nef inh 31, Runt-CBFb FRET 1, Runt-SMMHC FRET -10 and YIC FRET counter >50.
Cc1ccc(C)c2nc(N3CCCC3)c(C#N)cc12 was read as Tb hexokinase 0, RanGTP-Impb inh 51*, Hck-Nef inh 6, Runt-CBFb FRET 67*, Runt-SMMHC FRET 94* and YIC FRET counter 1.2*.
CC(=O)Nc1ccc2c(c1)N(S(=O)(=O)c1cccs1)CCC2 was read as RanGTP-Impb inh -3.
Screening COCCNC(=O)c1c[nH]c2ccc(S(=O)(=O)N(C)c3ccc(C)c(C)c3)cc2c1=O returned RanGTP-Impb inh 1.
O=C(CN1CC(=O)Oc2ccccc21)NCc1ccco1 was read as Tb hexokinase 13, RanGTP-Impb inh 19*, Hck-Nef inh 2, Runt-CBFb FRET 5, Runt-SMMHC FRET 3 and YIC FRET counter >50.
For COCCNC(=O)/C(C#N)=C/c1c(N2CCN(c3ccc(OC)cc3)CC2)nc2c(C)cccn2c1=O the results were RanGTP-Impb inh 19* and YIC FRET counter 46*.
COC(=O)C1=C(C)NC(C)=C(C(=O)OC)C1C(=O)OC(C)C(=O)c1ccccc1 (centres undefined) was read as Tb hexokinase -10, RanGTP-Impb inh 22*, Hck-Nef inh -5, Runt-CBFb FRET 1, Runt-SMMHC FRET -2 and YIC FRET counter >50.
`Cc1c(CC(=O)NCC(=O)N[C@H](Cc2ccccc2)C(=O)O)c(=O)oc2cc(O)ccc12` gave RanGTP-Impb inh 16* and YIC FRET counter 46*.
Screening C/C(=N/NC(=O)CN1CCN(S(=O)(=O)c2ccc(C)cc2)CC1)c1ccco1 returned Tb hexokinase -1, RanGTP-Impb inh -3, Hck-Nef inh 2, Runt-CBFb FRET -2 and Runt-SMMHC FRET -1.
For O=C(Nc1nc2ccc(S(=O)(=O)N3CCCCC3)cc2s1)c1cccnc1 the results were Tb hexokinase -46, RanGTP-Impb inh 22*, Hck-Nef inh 1, Runt-CBFb FRET -11, Runt-SMMHC FRET -7 and YIC FRET counter >26.
Screening O=C(c1cc2c(=O)n3ccccc3nc2s1)N1CCN(Cc2ccccc2)CC1 returned RanGTP-Impb inh 21* and YIC FRET counter >50.
`CCCCn1c(N)c(N(CCOC)C(=O)c2ccc(-c3ccc(C(C)=O)cc3)o2)c(=O)[nH]c1=O` gave RanGTP-Impb inh 0.
Screening COC(=O)c1ccc(NC(=O)C(OC)c2ccccc2)cc1 (centres undefined) returned Tb hexokinase 4, RanGTP-Impb inh 3, Hck-Nef inh 20, Runt-CBFb FRET 0 and Runt-SMMHC FRET -6.
O=c1c2ccccc2nc2ccc(NCc3ccco3)nn12 was read as Tb hexokinase -12, RanGTP-Impb inh -4, Hck-Nef inh 3, Runt-CBFb FRET 2 and Runt-SMMHC FRET 7.
Screening Cc1c([N+](=O)[O-])cnc(Sc2ccccc2)c1[N+](=O)[O-] returned RanGTP-Impb inh 5.
CCOC(=O)CC(=O)CSc1nc2c(cc1C#N)CCC2 was read as Tb hexokinase -15, RanGTP-Impb inh 16*, Hck-Nef inh 1, Runt-CBFb FRET 34, Runt-SMMHC FRET 15 and YIC FRET counter 24*.
For Cc1cc2[nH]c(=O)c(=O)[nH]c2cc1S(=O)(=O)Nc1cccc(C)c1C the results were RanGTP-Impb inh 4.
Screening O=C1NC(c2cccc([N+](=O)[O-])c2)Oc2ccccc21 (centres undefined) returned Tb hexokinase -6, RanGTP-Impb inh 22*, Hck-Nef inh -1, Runt-CBFb FRET 2, Runt-SMMHC FRET 1 and YIC FRET counter >50.
Screening Cc1ccc(CNC(=O)c2cnc(-c3ccccn3)nc2C(F)(F)F)cc1 returned Tb hexokinase -1, RanGTP-Impb inh 6, Hck-Nef inh 3, Runt-CBFb FRET -2 and Runt-SMMHC FRET -1.
`COCCCNC(=S)NCCNc1nc2cc(C)cc(C)c2cc1C#N` gave Tb hexokinase -4, RanGTP-Impb inh 0, Hck-Nef inh 24, Runt-CBFb FRET 34 and Runt-SMMHC FRET 45.
Screening O=C(NCCCO)c1ccc2nc(-c3ccco3)c(-c3ccco3)nc2c1 returned Tb hexokinase -4, Hck-Nef inh 30, Runt-CBFb FRET 8 and Runt-SMMHC FRET -27.
For Cc1cccn2c(=O)c3cc(C(=O)NCC(C)C)sc3nc12 the results were RanGTP-Impb inh -4.
`O=C(CN(c1cccc(C(F)(F)F)c1)S(=O)(=O)c1ccc(Cl)c([N+](=O)[O-])c1)NCc1ccc(F)cc1` gave Tb hexokinase 0, RanGTP-Impb inh -2, Hck-Nef inh -25, Runt-CBFb FRET 0 and Runt-SMMHC FRET 7.
For CC(C)S(=O)(=O)c1nsc2nc(=O)c(/C=C3\C=Nc4ccccc43)c(N)n12 the results were Tb hexokinase -5, RanGTP-Impb inh 31*, Hck-Nef inh 2, Runt-CBFb FRET 35, Runt-SMMHC FRET 80* and YIC FRET counter 9.7*.
`O=C(CN1C(=O)CSc2ccc(S(=O)(=O)N3CCOCC3)cc21)NCCCN1CCc2ccccc2C1` gave Tb hexokinase 28, RanGTP-Impb inh inconclusive, Hck-Nef inh 0, Runt-CBFb FRET 0 and Runt-SMMHC FRET 2.
For CC1CCCCN1Cc1c(O)ccc2c(=O)c(-c3nc4ccccc4s3)coc12 (centres undefined) the results were Tb hexokinase -49, RanGTP-Impb inh 38*, Hck-Nef inh 43, Runt-CBFb FRET 10, Runt-SMMHC FRET 25 and YIC FRET counter <0.38*.
CCn1c(SCc2nc(-c3ccccc3)no2)nnc1-c1cccs1 was read as Tb hexokinase -6, RanGTP-Impb inh 24*, Hck-Nef inh -1, Runt-CBFb FRET -1, Runt-SMMHC FRET 1 and YIC FRET counter >50.
Screening Cc1c(S(=O)(=O)N2CCCC(C(=O)O)C2)cnn1C (centres undefined) returned Tb hexokinase -12, RanGTP-Impb inh 22*, Hck-Nef inh 18, Runt-CBFb FRET 0, Runt-SMMHC FRET -1 and YIC FRET counter >50.
